The values that follow come from ChEMBL document CHEMBL4513216, “Probing the Open Global Health Chemical Diversity Library for Multistage-Active Starting Points for Next-Generation Antimalarials” (ACS Infect Dis, 2020).

This data set in a line: Toxicity liver stage against HepG2, at 10uM. The data set is classed as cell-based. More on the design: test concentration 10 uM, cell line HepG2-A16-CD81EGFP. The conditions noted are these: human, HepG2-A16-CD81EGFP cells; read-out: INHIBITION
In short, it runs like this: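 Uninfected HepG2-A16-CD81EGFP cells, 3 × 10^3 per well, 1536-well, plated on prespotted compound at 10 μM final, parasite-free screening media added to match infected plates; puromycin 10 μM positive, DMSO 0.5% negative; run in parallel with 48 h PbLuc assay at 37 °C, 5% CO2; viability by CellTiter-Glo luminescence, normalized to controls.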
As to `CCc1nccn1C1CCCN(C(=O)c2csc(NC(C)=O)n2)C1` (stereo unspecified), the cytotoxicity at 10 µM was -13%. On to `CC(CN1CCOCC1)NCc1nncn1C1CCCCC1` (stereo unspecified), for which the cytotoxicity at 10 µM was 1.52%. Next, `COc1cccc2c1OCC(C(=O)NCCc1nc3c(s1)CCC3)C2` (stereo unspecified): -39.6%; `Cc1nc(C2CN(C)CCO2)cc(N2CCC(CO)CC2)n1` (stereo unspecified): -34%; `CCN(C)C(=O)c1cc(-c2cn(C(C)C)cn2)n2ccccc12`: -1.16%. As for `COc1ccc2c(c1)CN(CC(=O)NC1CCCC1)CC2`, the cytotoxicity at 10 µM is -1.77%.

In the case of `O=S(=O)(Cc1ccccc1)NC[C@H]1Cn2ccnc2CO1`, the cytotoxicity at 10 µM is 6.88%.

Consider `CC(C)CC(=O)N1CCCn2cnc(CNS(C)(=O)=O)c2C1`, for which the cytotoxicity at 10 µM is -1.22%. In the case of `CC1CCN(S(=O)(=O)NCC2CCOc3ccccc3C2)CC1` (stereo unspecified), the cytotoxicity at 10 µM is -1.25%.

Turning to `Nc1cc(-c2c[nH]nc2C2CCN(C(=O)C3CCCC3)C2)ccn1` (stereo unspecified), the cytotoxicity at 10 µM was found to be 7.49%. With `CC(C)N1CCC2(CC1)C(=O)N(c1cccnc1)c1ccc(F)cc12`, the cytotoxicity at 10 µM came out at 12.4%. For the compound `CN1CCN(C[C@@H]2CN(C(=O)NCC3CCCCC3)C[C@@H]2CO)CC1`, the cytotoxicity at 10 µM is -9.18%. For `Cc1ccc(CCC(=O)N2CCn3c(nnc3C(C)C)C2)cc1Cl` the value was -5.45%; for `CN(C)CCOCC1CN(CC2CCOCC2)Cc2nnn(C)c21` (stereo unspecified), 3.01%. Regarding `CCCNC(=O)CN1CCC(NCc2csc(C(C)C)n2)CC1`, the cytotoxicity at 10 µM was -1.4%.

In the case of `O=C(NCC1CC1)[C@@H]1CCO[C@@H]2CCN(c3ncccn3)C[C@@H]21`, the cytotoxicity at 10 µM worked out at 7.64%.

Turning to `O=C(CN1CCC(Nc2ncccn2)CC1)Nc1ccccc1`, the cytotoxicity at 10 µM was -17.5%. With `O=C(C1CC1)N1CCc2ccccc2C12CCNCC2`, the cytotoxicity at 10 µM was found to be 5.35%. Next, `Cc1cnc(C(=O)NCC2Cc3ccccc3O2)cn1` (stereo unspecified): -0.71%. Next, `CNS(=O)(=O)c1csc(C(=O)NCc2sccc2C)c1`: 4.63%; `O=C(c1cc[nH]n1)N1CCC(F)(F)C2(CCN(c3ccccn3)C2)C1` (stereo unspecified): 2.38%; `COc1ccc(CN(CC2CCCO2)C(=O)CN2CCOC2=O)cc1` (stereo unspecified): -1.39%. For `Cc1nc(C)n(CC2CCCCN2CCS(C)(=O)=O)n1` (stereo unspecified) the value was -10.9%. For the compound `COCCN1CC[C@H](OC)[C@@H]1Cc1ccccc1`, the cytotoxicity at 10 µM is -0.675%.

As to `CNc1nc(C)c(C(=O)N2CCC(C(O)Cc3ccccc3)CC2)s1` (stereo unspecified), the cytotoxicity at 10 µM was 3.11%. For the compound `O=C(CCc1cc2n(n1)CCCN(C(=O)c1cccnc1)C2)NC1CC1`, the cytotoxicity at 10 µM was -7.38%. Regarding `CC(C)c1nc(/C=C/c2ccc(O)c(Cl)c2)ncc1C(=O)O`, the cytotoxicity at 10 µM is -1.7%.

Take `COc1ccc(C2SC(C)=Nc3c2c(=O)[nH]n3C2CCCC2)cc1O` (stereo unspecified): the cytotoxicity at 10 µM was 9.98%. For `CC(CC(=O)N1CCCN(Cc2cscn2)CC1)n1cccc1` (stereo unspecified) the value was -8.01%. For `CCc1nc(CN2CCOC(CN(CC)c3cccnn3)C2)cs1` (stereo unspecified), the cytotoxicity at 10 µM was 3.09%. `Cc1nc(N)nc(C)c1CC(=O)N1CCCN(CC2CC2)C(C(C)C)C1` (stereo unspecified): the cytotoxicity at 10 µM is -142%.

In the case of `COc1cccc(CCC2CCCN(Cc3ncc[nH]3)C2)c1` (stereo unspecified), the cytotoxicity at 10 µM came to 1.13%. As for `O=C(N[C@@H]1CCNC[C@H]1O)c1ccc(O)c(Cl)c1`, the cytotoxicity at 10 µM was -5.46%.

On to `Cc1cc(C(=O)NCCC(=O)N2CCCc3ccccc32)no1`, for which the cytotoxicity at 10 µM was 2.29%. In the case of `O=C(C1CN(c2ncc(F)cn2)CC12CCOCC2)N1CC=CC1` (stereo unspecified), the cytotoxicity at 10 µM turned out to be 9.49%. Next, `Cc1ccc(CC(=O)N2CCCC(c3cc(C)[nH]n3)C2)cn1` (stereo unspecified): -7.2%. `CCOCC1c2c(cnn2CC2CC2)CCN1C(=O)c1ccncn1` (stereo unspecified): the cytotoxicity at 10 µM is -118%. Next, `Cc1nc(C)n(CC2CCCN2Cc2nc3ccccc3nc2C)n1` (stereo unspecified): 6.21%. As for `CC(C(=O)Nc1ccon1)n1ccc(C(F)(F)F)n1` (stereo unspecified), the cytotoxicity at 10 µM was found to be 5.15%.

Regarding `CCC(CC)NC(=O)c1ccc2c(c1)C(c1nc[nH]n1)CN2S(C)(=O)=O` (stereo unspecified), the cytotoxicity at 10 µM was -138%. Next, `CC(C)Oc1cccc(CN2CCC(C(C)N3CCOCC3)CC2)c1` (stereo unspecified): -5.84%. On to `O=C(c1cccn2ccnc12)N1CCCN(c2cccnn2)CC1`, for which the cytotoxicity at 10 µM is 1.68%.

Consider `COCCC1(C(=O)NCCc2nncn2C2CC2)CCC1`, for which the cytotoxicity at 10 µM was -9.22%. In the case of `CCCc1cc(CN(C)C2CCSCC2)n[nH]1`, the cytotoxicity at 10 µM is -20.6%.

Turning to `CCN1CCN(C[C@@H]2CN(c3ncc(Cl)cc3F)C[C@@H]2CO)CC1`, the cytotoxicity at 10 µM is -7.06%. As to `CCC1c2ccsc2CCN1C(=O)NCCc1ccccn1` (stereo unspecified), the cytotoxicity at 10 µM was -12.4%.

On to `CCC(C)(NC(=O)CCN1CCOC1=O)C(=O)OC` (stereo unspecified), for which the cytotoxicity at 10 µM is -16%. Consider `CCc1ccccc1Nc1noc2c1CN(C(=O)CCOC)CC2`, for which the cytotoxicity at 10 µM is -16.6%.

On to `CCc1nc(C2CCCN(C(=O)NC(C)C)C2)no1` (stereo unspecified), for which the cytotoxicity at 10 µM was -14%. As to `Cc1cc(C(F)(F)F)nc(N2CCN(Cc3nccn3C)CC2)n1`, the cytotoxicity at 10 µM was -4.28%. As for `O=C(CCO)N1C[C@H]2CN(c3ccccc3)C(=O)[C@H]2C1`, the cytotoxicity at 10 µM came to 1.35%. Turning to `O=C(c1cnco1)N1C[C@@H]2CC[C@H](Oc3cccc(F)c3)[C@@H]2C1`, the cytotoxicity at 10 µM was -6.18%. For `CCNC(=O)[C@@H]1C[C@@H](N)CN1C(=O)Cc1cc(C)ccc1C`, the cytotoxicity at 10 µM was 1.87%.

On to `CS(=O)(=O)NCCn1ccc(-c2cccs2)n1`, for which the cytotoxicity at 10 µM came to 1.43%. With `O=C(NCCNc1cnccn1)N1CCCC1`, the cytotoxicity at 10 µM was 3.92%. On to `Cc1cccc(CNC2CCN(CCc3ccncc3)CC2)c1C`, for which the cytotoxicity at 10 µM was -9.04%. Next, `CCC(NC(=O)c1cc(CC(C)C)nn1C)c1ccnn1C` (stereo unspecified): -146%; `Cc1nc(N2CCOCC2)nc2c1CN(C(=O)C(C)C)CC2`: 0.552%. For `CCc1noc(C(C)N2CCc3c(ncn3C3CC3)C2)n1` (stereo unspecified) the value was 4.36%; for `CCc1nc(C2CCCN2Cc2cc(C)nc3ccccc23)no1` (stereo unspecified), 86%; for `NCCO[C@H]1C[C@@H](O)C12CCN(C(=O)COc1cccc(Cl)c1)CC2`, -4.32%. As for `COc1ccc(C2CC(=O)Nc3nc(N4CCOCC4)sc32)c(OC)c1` (stereo unspecified), the cytotoxicity at 10 µM was 53.8%.

Take `O=C(c1ccccn1)N1CCN(C(c2ccccc2)C(F)(F)F)CC1` (stereo unspecified): the cytotoxicity at 10 µM is -8.18%. Turning to `CC(C)C(=O)NCCC(=O)N1CCN(c2ccccn2)CC1`, the cytotoxicity at 10 µM was -6.13%. Next, `COCCN1CCC(c2nc3ccc(NC(C)C)cn3n2)CC1`: -5.26%; `CC(=O)N1CC2(CCCCN2Cc2ccc(Cl)cc2)Cc2ccccc21` (stereo unspecified): 14.5%; `c1cnnc(NCC2CN(Cc3ccon3)CCO2)c1` (stereo unspecified): -32.2%. Consider `Cc1cc(NC(=O)C(C)NCCn2cccn2)no1` (stereo unspecified), for which the cytotoxicity at 10 µM turned out to be 10.6%. For the compound `Cc1ccc(CNC(=O)c2c[nH]nc2NC(=O)COCC2CC2)cc1`, the cytotoxicity at 10 µM was found to be 3.58%. Consider `Cc1ccccc1CC(=O)N[C@@H]1CCC[C@@H](N2CCNC(=O)C2)[C@@H]1O`, for which the cytotoxicity at 10 µM was -24.5%. As to `NC(=O)C1CCCN(c2ccc(CNC(=O)c3cnsn3)cc2)C1` (stereo unspecified), the cytotoxicity at 10 µM turned out to be 2.25%.

`Cc1nc(C2CCCN(C(=O)c3ccncc3)C2)c2sccn12` (stereo unspecified): the cytotoxicity at 10 µM was -10.4%. With `O=C(NCCNC(=O)N1CCC(c2ccccc2)C1)C1CC1` (stereo unspecified), the cytotoxicity at 10 µM was -3.08%. Regarding `O=C(CCN1C[C@@H]2CC[C@H]1CN(c1ncccn1)C2)NCc1ccco1`, the cytotoxicity at 10 µM is -1.18%. As to `CC1CCc2nc(O)c(C(=O)NCc3cccc(F)c3)cc2C1` (stereo unspecified), the cytotoxicity at 10 µM stood at 3.43%. On to `CC(C)N1CC(C(=O)N2CCC(Oc3ccccc3Cl)CC2)CC1=O` (stereo unspecified), for which the cytotoxicity at 10 µM was -3.21%. Turning to `CN(c1ccc(CNC(=O)c2ccc(O)nc2)cc1)C1CCCCC1`, the cytotoxicity at 10 µM was -0.77%. Next, `CNC(=O)CN1CCC2(CCCN(CC3CCOC3)C2)CC1` (stereo unspecified): -107%; `NC(c1ccccc1)c1ccc(OC(F)F)cc1` (stereo unspecified): 1.79%; `O=C(c1ccc(NC2CC2)nc1)N1CCCC(n2ccnc2)C1` (stereo unspecified): -3.81%.

As to `Cc1noc(C)c1C(=O)N(Cc1ccsc1)CC1CCCO1` (stereo unspecified), the cytotoxicity at 10 µM amounted to 3.91%. Next, `O=C(NCc1cccnc1)C1=NOC2(CCN(S(=O)(=O)C3CC3)C2)C1` (stereo unspecified): -7.36%; `CC(C)N(Cc1cccc(F)c1)Cc1nc2c(cnn2C)c(=O)[nH]1`: -10.5%. Take `CC(C)[C@H]1CN(CCCO)C[C@@H]1NC(=O)CCC(F)(F)F`: the cytotoxicity at 10 µM was -0.6%. For the compound `CCC1=N[C@@]2(CC[C@@H]3CN(S(=O)(=O)CC(C)C)C[C@@H]32)C(=O)N1CC`, the cytotoxicity at 10 µM worked out at 0.167%. For `CC1=CCN(C(=O)Nc2ccccc2N2CCOC2=O)CC1` the value was -0.724%; for `CN(C)CCN1CCN(Cc2nccs2)Cc2cccnc21`, -1.08%. Regarding `c1cnnc(N2CCCC2CNc2ncnc3sccc23)c1` (stereo unspecified), the cytotoxicity at 10 µM was -12.9%. For the compound `CCCS(=O)(=O)N1C[C@@H]2CN(Cc3ccoc3)CCO[C@@H]2C1`, the cytotoxicity at 10 µM is -117%. Consider `O=C(NC[C@H]1CCCC[C@H]1O)c1cccc2[nH]c(-c3ccco3)nc12`, for which the cytotoxicity at 10 µM is -2.51%.

Take `CC1=CCN(S(=O)(=O)c2cccc(C(=O)N3CCCN(C)CC3)c2)CC1`: the cytotoxicity at 10 µM is -2.36%. With `CCN1CCC2(CCC(=O)N2Cc2cccc(C)n2)CC1`, the cytotoxicity at 10 µM was determined as 5.08%. For `CC(=O)NCC(=O)N1CCOCC(Cc2ccc3c(ccn3C)c2)C1` (stereo unspecified) the value was 1.89%.

On to `CCC(CC)(CNC(=O)c1cccn1Cc1cccnc1)N(C)C`, for which the cytotoxicity at 10 µM was -53.6%.

With `CN1CCC(N(Cc2ccccc2)C(=O)c2ccn3ccnc3c2)CC1`, the cytotoxicity at 10 µM was determined as 5.63%. Next, `COc1cccc(C(=O)Nc2cc(CC(C)C)nn2C)c1`: -9.42%.
